Experimental data reported in ChEMBL document CHEMBL2331171, “Anti-malarial activity of new N-acetyl-L-leucyl-L-leucyl-L-norleucinal (ALLN) derivatives against Plasmodium falciparum” (Bioorg Med Chem Lett, 2013).
Where a SMILES comes first, the peptide text is derived from it. [ ]: non-standard residue; d: D form. Nle = CCCC[C@H](N)C(=O)O

Legend:
Plasmodium falciparum = assay: Antimalarial activity against Plasmodium falciparum FCR-3 infected in erythrocytes assessed as reduction in parasitemia after 72 hrs by light microscopic analysis; type: functional, cell-based; details: FCR-3/Gambia
Summary of the method: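 P. falciparum FCR3 in erythrocytes exposed to compounds; parasitemia (parasite content of erythrocytes) counted microscopically; concentration giving 50% growth inhibition derived. Mean SD of three independent experiments, each in triplicate.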

[1] = Therapeutic index, ratio of CC50 for human HeLa cells to IC50 for Plasmodium falciparum FCR-3; type: cell-based; details: HeLa cells versus Plasmodium falciparum FCR-3, read-out: Ratio CC50/IC50
[2] = Cytotoxicity against human HeLa cells assessed as growth inhibition after 48 hrs by MTS assay; type: cell-based

Compound | IC50 (Plasmodium falciparum) | selectivity ratio [1] | CC50 at 48 h [2]
CC(C)(C)OC(=O)N[C@H](CCCNC(=O)OCc1ccccc1)C(=O)N[C@H](/C=C/C(=O)N1CCCC1)Cc1ccccc1 | 11.4 µM | 13.4 | 153 µM
CNC(=O)/C=C/[C@H](Cc1ccccc1)NC(=O)[C@@H](CCCNC(=O)OCc1ccccc1)NC(C)C | 56.3 µM | 10.8 | 611 µM
CC(C)(C)OC(=O)N[C@H](CCCNC(=O)OCc1ccccc1)C(=O)N[C@H](/C=C/C=C/C(=O)N1CCCCC1)Cc1ccccc1 | 15.7 µM | 11.2 | 175 µM
CCCC[C@@H](C=O)NC(=O)[C@H](CC(C)C)NC(=O)[C@H](CC(C)C)NC(C)=O (Ac-Leu-Leu-[Nle]-aldehyde) | 0.64 µM | 39.2 | 25.1 µM
CN(C)C(=O)/C=C/C=C/[C@H](Cc1ccccc1)NC(=O)[C@@H](CCCNC(=O)OCc1ccccc1)NC(=O)OC(C)(C)C | > 100 µM | – | 117 µM
CNC(=O)/C=C/[C@H](Cc1ccccc1)NC(=O)[C@@H](CCCNC(=O)OCc1ccccc1)NCc1cccc(C)c1 | 5 µM | 48.3 | 242 µM
CNC(=O)/C=C/[C@H](Cc1ccccc1)NC(=O)[C@@H](CCCNC(=O)OCc1ccccc1)NCc1ccc(OC)cc1 | 16.7 µM | 27.6 | 461 µM
CNC(=O)/C=C/C=C/[C@H](Cc1ccccc1)NC(=O)[C@@H](CCCNC(=O)OCc1ccccc1)NC(=O)OC(C)(C)C | 23.6 µM | 11.9 | 281 µM
CC(C)NC(=O)/C=C/[C@H](Cc1ccccc1)NC(=O)[C@@H](CCCNC(=O)OCc1ccccc1)NC(=O)OC(C)(C)C | 9.29 µM | 33.8 | 314 µM
CCNC(=O)/C=C/[C@H](Cc1ccccc1)NC(=O)[C@@H](CCCNC(=O)OCc1ccccc1)NC(=O)OC(C)(C)C | > 100 µM | – | 2000 µM
CNC(=O)/C=C/[C@H](Cc1ccccc1)NC(=O)[C@@H](CCCNC(=O)OCc1ccccc1)NC(=O)OC(C)(C)C | 5 µM | 157 | 1060 µM
CNC(=O)/C=C/[C@H](Cc1ccccc1)NC(=O)[C@@H](CCCNC(=O)OCc1ccccc1)NCc1ccccc1 | 15.3 µM | 16.5 | 253 µM
CC(C)(C)OC(=O)N[C@H](CCCNC(=O)OCc1ccccc1)C(=O)N[C@H](/C=C/C=C/C(=O)N1CCCC1)Cc1ccccc1 | > 100 µM | – | 53.1 µM
CNC(=O)/C=C/[C@H](Cc1ccccc1)NC(=O)[C@@H](CCCNC(=O)OCc1ccccc1)NCc1cc(OC)cc(OC)c1 | 16.4 µM | 15.8 | 259 µM
